Active and inactive are the calls of the source. No cut-off for these calls is given here.
Legend:
Type in all cases: functional
3T3-L1 [1] = assay: Increase in 2-NBDG uptake in serum-starved mouse 3T3L1 adipocytes at 10 uM measured under basal condition by inverted fluorescence microscopy
Summary of the method: (§1)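 Adipocytes from 3T3-L1 cells, differentiated 2 days post-confluence in DMEM with 0.5 mM IBMX, dexamethasone and insulin for 48 h, then 2 days in DMEM (10% FBS) with insulin alone. Used 8–10 days after differentiation start. After 1-h serum starvation, cells got agents in KRH for 0.5 h, then […] 2-NBDG for 1 h. They were washed 3× with KRH and imaged by inverted fluorescence microscopy. Metformin was the control.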

3T3-L1 [2] = assay: Increase in glucose uptake in serum-starved mouse 3T3L1 adipocytes at 10 uM pretreated followed by glucose addition measured under basal condition by glucose oxidase peroxidase method
Summary of the method: (§2)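 3T3-L1 adipocytes, used 8–10 days after differentiation (IBMX/dexamethasone/insulin for 48 h, then insulin for 2 days), were incubated with agents in KRH buffer. Glucose in KRH was measured at 0 h and 4 h by glucose oxidase–peroxidase kit, and the difference was taken as consumed glucose. Metformin was the positive control. Data are mean ± SEM of independent experiments.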

3T3-L1 [3] = assay: Increase in 2-NBDG uptake in serum-starved mouse 3T3L1 adipocytes at 1 mM measured under basal condition by inverted fluorescence microscopy; summary of the method: as §1
3T3-L1 [4] = assay: Increase in glucose uptake in serum-starved mouse 3T3L1 adipocytes at 1 mmol/L pretreated followed by glucose addition measured under basal condition by glucose oxidase peroxidase method; summary of the method: as §2

| Structure (SMILES) | Activity (3T3-L1 [1]) | Activity (3T3-L1 [2]) | Activity (3T3-L1 [3]) | Activity (3T3-L1 [4]) |
| --- | --- | --- | --- | --- |
| COc1cc2oc(=O)ccc2cc1-c1c(O)cc(O)c2c(=O)cc(-c3ccc(O)cc3)oc12 | Active | 57% |  |  |
| CN(C)C(=N)NC(=N)N |  |  | Active | Active |
| O=c1c(O)c(-c2ccc(O)c(O)c2)oc2cc(O)cc(O)c12 |  | Active |  |  |
| O=c1cc(-c2ccccc2)oc2cc(O)cc(O)c12 |  | Active |  |  |
| COc1cc2oc(=O)ccc2cc1-c1c(O)cc(O)c2c(=O)cc(-c3ccc(O)c(O)c3)oc12 | Active | Active |  |  |
| O=c1cc(-c2ccc(O)c(O)c2)oc2cc(O)cc(O)c12 |  | Active |  |  |
| COc1cc2oc(=O)ccc2cc1-c1c(O)cc(O)c2c(=O)cc(-c3ccccc3)oc12 |  | Active |  |  |
| COc1cc2oc(=O)ccc2cc1-c1c(O)cc(O)c2c(=O)c(O)c(-c3ccc(O)c(O)c3)oc12 | Active | Active |  |  |
| O=c1ccc2cc(-c3c(O)cc(O)c4c(=O)cc(-c5ccccc5)oc34)c(O)cc2o1 |  | Active |  |  |
| O=c1ccc2cc(-c3c(O)cc(O)c4c(=O)cc(-c5ccc(O)cc5)oc34)c(O)cc2o1 | Active | 48% |  |  |
| O=c1cc(-c2ccc(O)cc2)oc2cc(O)cc(O)c12 |  | Active |  |  |
